From ChEMBL document CHEMBL2424556, “Hybrid benzofuran-bisindole derivatives: new prototypes with promising anti-hyperlipidemic activities” (2013)
Calls of active or inactive are those of the source. The rule behind the calls is not given here.

Experiments:
[1] = Antioxidant activity assessed as inhibition of superoxide anion generation at 200 ug/mL after 30 mins by NBT reduction assay relative to control; format: functional
Method in brief: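 Superoxide was generated by xanthine, xanthine oxidase (0.04 U) and nitroblue tetrazolium in 100 mM phosphate buffer pH 8.2, with or without agent at 200 µg/ml, for 30 min at 37 °C. Stopped with glacial acetic acid; formazan read at 560 nm, and % inhibition derived using ε 7.2 × 10³ M⁻¹cm⁻¹.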

Rattus norvegicus [2] = assay: Antihyperlipidemic activity in Charles-Foster rat assessed as reversal of triton-induced increase in plasma phospholipid level at 100 mg/kg, po after 18 hrs relative to control; format: functional
Method in brief: (§1)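 Male adult Charles Foster rats (200-225 g), 6 per group; triton WR-1339 400 mg/kg i.p. plus oral test agent in 0.2% gum acacia suspension, given together, diet withdrawn. After 18 h, retro-orbital EDTA blood was centrifuged 2500 g, 4 °C, 10 min; plasma was diluted 1:3 in saline and TC, PL and TG were assayed enzymatically (mg/dl). Mean ± SD; Student's t-test.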

Rattus norvegicus [3] = assay: Antihyperlipidemic activity in Charles-Foster rat assessed as reversal of triton-induced increase in plasma total cholesterol level at 100 mg/kg, po after 18 hrs relative to triton-treated control; format: functional; method in brief: as §1
Rattus norvegicus [4] = assay: Antihyperlipidemic activity in Charles-Foster rat assessed as reversal of triton-induced increase in plasma total cholesterol level at 100 mg/kg, po after 18 hrs relative to control; format: functional; method in brief: as §1
[5] = Antioxidant activity assessed as inhibition of microsomal lipid peroxidation at 200 ug/mL by spectrophotometric analysis relative to control; format: functional
[6] = Antioxidant activity assessed as inhibition of hydroxyl radical generation at 200 ug/mL after 90 mins by spectrophotometric analysis relative to control; format: functional
Method in brief: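 Hydroxyl radicals were generated non-enzymically from deoxyribose (2.8 mM), FeSO4 (2 mM), sodium ascorbate (2.0 mM) and H2O2 (2.8 mM) in KH2PO4 buffer pH 7.4, 2.5 mL final, with or without agent at 200 µg/ml, for 90 min at 37 °C. MDA was read spectrophotometrically by the thiobarbituric acid method against reference samples and reagent blanks.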

Rattus norvegicus [7] = assay: Antihyperlipidemic activity in triton-induced Charles-Foster rat assessed as increase in plasma lecithin cholesterol acyltransferase activity at 100 mg/kg, po after 18 hrs by colorimetric assay; format: functional, organism-based; set-up: dose 100 mg/kg
Rattus norvegicus [8] = assay: Antihyperlipidemic activity in Charles-Foster rat assessed as reversal of triton-induced decrease in HDL level at 100 mg/kg, po after 18 hrs; format: functional, organism-based; set-up: dose 100 mg/kg
Method in brief: (§2)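 Triton WR-1339 (400 mg/kg i.p.) hyperlipidemic male Charles Foster rats dosed 100 mg/kg p.o. for 18 h, 6/group. Serum was fractionated into VLDL, LDL and HDL by polyanionic precipitation and lipoprotein cholesterol measured. Mean ± SD; Student's t-test against triton group.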

Rattus norvegicus [9] = assay: Antihyperlipidemic activity in Charles-Foster rat assessed as reversal of triton-induced increase in LDL level at 100 mg/kg, po after 18 hrs; format: functional, organism-based; set-up: dose 100 mg/kg; method in brief: as §2
Rattus norvegicus [10] = assay: Antihyperlipidemic activity in Charles-Foster rat assessed as reversal of triton-induced increase in VLDL level at 100 mg/kg, po after 18 hrs; format: functional, organism-based; set-up: dose 100 mg/kg; method in brief: as §2
Rattus norvegicus [11] = assay: Antihyperlipidemic activity in Charles-Foster rat assessed as reversal of triton-induced increase in plasma triglyceride level at 150 mg/kg, po after 18 hrs relative to triton-treated control; format: functional
Method in brief: (§3)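 Dose-response in triton WR-1339 (400 mg/kg i.p.) hyperlipidemic male Charles Foster rats given oral agent at 50, 100 or 150 mg/kg in gum acacia suspension for 18 h, 6 rats/group. Plasma TC, PL and TG were measured enzymatically. Pooled data as mean ± SD; triton versus triton-plus-agent groups compared by t-test.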

Rattus norvegicus [12] = assay: Antihyperlipidemic activity in Charles-Foster rat assessed as reversal of triton-induced increase in plasma triglyceride level at 50 mg/kg, po after 18 hrs relative to triton-treated control; format: functional; method in brief: as §3
Rattus norvegicus [13] = assay: Antihyperlipidemic activity in Charles-Foster rat assessed as reversal of triton-induced increase in plasma phospholipid level at 150 mg/kg, po after 18 hrs relative to triton-treated control; format: functional; method in brief: as §3
Rattus norvegicus [14] = assay: Antihyperlipidemic activity in Charles-Foster rat assessed as reversal of triton-induced increase in plasma phospholipid level at 50 mg/kg, po after 18 hrs relative to triton-treated control; format: functional; method in brief: as §3
Rattus norvegicus [15] = assay: Antihyperlipidemic activity in Charles-Foster rat assessed as reversal of triton-induced increase in plasma total cholesterol level at 150 mg/kg, po after 18 hrs relative to triton-treated control; format: functional; method in brief: as §3
Rattus norvegicus [16] = assay: Antihyperlipidemic activity in Charles-Foster rat assessed as reversal of triton-induced increase in plasma total cholesterol level at 50 mg/kg, po after 18 hrs relative to triton-treated control; format: functional; method in brief: as §3
Rattus norvegicus [17] = assay: Antihyperlipidemic activity in Charles-Foster rat assessed as post heparin lipolytic activity at 100 mg/kg, po after 18 hrs by spectrophotometric analysis relative to triton-treated control; format: functional
Method in brief: (§4)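 Male adult Charles Foster rats (200-225 g), 6 per group. Triton WR-1339 400 mg/kg i.p.; test agent 100 mg/kg p.o. as gum acacia (0.2% w/v) suspension in water, given simultaneously, diet withdrawn; vehicle to control and triton groups. At 18 h under thiopentone (50 mg/kg), retro-orbital blood collected into EDTA and plasma separated. Post-heparin lipolytic activity read spectrophotometrically as nmol free fatty acid/h/ml plasma; mean ± SD; Student's t-test.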

Rattus norvegicus [18] = assay: Antihyperlipidemic activity in Charles-Foster rat assessed as post heparin lipolytic activity at 100 mg/kg, po after 18 hrs by spectrophotometric analysis relative to control; format: functional; method in brief: as §4
Rattus norvegicus [19] = assay: Antihyperlipidemic activity in Charles-Foster rat assessed as reversal of triton-induced increase in plasma triglyceride level at 100 mg/kg, po after 18 hrs relative to triton-treated control; format: functional; method in brief: as §1
Rattus norvegicus [20] = assay: Antihyperlipidemic activity in Charles-Foster rat assessed as reversal of triton-induced increase in plasma triglyceride level at 100 mg/kg, po after 18 hrs relative to control; format: functional; method in brief: as §1
Rattus norvegicus [21] = assay: Antihyperlipidemic activity in Charles-Foster rat assessed as reversal of triton-induced increase in plasma phospholipid level at 100 mg/kg, po after 18 hrs relative to triton-treated control; format: functional; method in brief: as §1
Rattus norvegicus [22] = assay: Antihyperlipidemic activity in po dosed Charles-Foster rat assessed as reversal of triton-induced increase in plasma triglyceride level after 18 hrs; format: functional, organism-based; method in brief: as §1
Rattus norvegicus [23] = assay: Antihyperlipidemic activity in po dosed Charles-Foster rat assessed as reversal of triton-induced increase in plasma phospholipid level after 18 hrs; format: functional, organism-based; method in brief: as §1
Rattus norvegicus [24] = assay: Antihyperlipidemic activity in po dosed Charles-Foster rat assessed as reversal of triton-induced increase in plasma total cholesterol level after 18 hrs; format: functional, organism-based; method in brief: as §1

Row | Compound | inhibition [1] [%] | Activity (Rattus norvegicus [2]) [mg/dL] | Activity (Rattus norvegicus [3]) [%] | Activity (Rattus norvegicus [4]) [mg/dL] | inhibition [5] [%] | Activity (Rattus norvegicus [7]) | Activity (Rattus norvegicus [8]) | Activity (Rattus norvegicus [9]) | Activity (Rattus norvegicus [10]) | Activity (Rattus norvegicus [11]) [%] | Activity (Rattus norvegicus [12]) [%] | Activity (Rattus norvegicus [13]) [%] | Activity (Rattus norvegicus [14]) [%] | Activity (Rattus norvegicus [15]) [%] | Activity (Rattus norvegicus [16]) [%] | Activity (Rattus norvegicus [17]) [%] | Activity (Rattus norvegicus [18]) [nmol/h/mL] | Activity (Rattus norvegicus [19]) [%] | Activity (Rattus norvegicus [20]) [mg/dL] | Activity (Rattus norvegicus [21]) [%] | also measured
1 | Oc1ncnc2[nH]ncc12 | 51 |  |  |  |  |  |  |  |  |  |  |  |  |  |  |  |  |  |  |  | 
2 | COc1ccc(C(=O)c2cc3cc(C(c4c[nH]c5ccc(OC)cc45)c4c[nH]c5ccc(OC)cc45)cc(C)c3o2)cc1 | 33 | 159.29 | -23 | 141.84 | 31 | Active | Active | Active | Active | -25 | -16 | -24 | -17 | -25 | -15 | 16 | 15.32 | -24 | 164.24 | -23 | inhibition [6]: 30%
3 | CCc1cc(C(c2c[nH]c3ccc(OC)cc23)c2c[nH]c3ccc(OC)cc23)cc2cc(C(=O)c3ccc(OC)cc3)oc12 | 31 | 146.88 | -28 | 132.63 | 32 | Active | Active | Active | Active | -30 | -20 | -29 | -20 | -29 | -22 | 18 | 15.58 | -28 | 155.59 | -29 | inhibition [6]: 27%; Activity (Rattus norvegicus [22]): Dose-dependent effect; Activity (Rattus norvegicus [23]): Dose-dependent effect; Activity (Rattus norvegicus [24]): Dose-dependent effect
4 | COc1ccc(C(=O)c2cc3cc(C(c4c[nH]c5ccc(OC)cc45)c4c[nH]c5ccc(OC)cc45)cc(C(C)(C)C)c3o2)cc1 |  | 159.29 | -24 | 139.99 |  | Active | Active | Active | Active | -24 | -21 | -23 | -20 | -27 | -20 | 17 | 15.45 | -23 | 166.4 | -23 | 
5 | CCCc1cc(C(c2c[nH]c3ccc(OC)cc23)c2c[nH]c3ccc(OC)cc23)cc2cc(C(=O)c3ccc(OC)cc3)oc12 |  | 159.29 | -24 | 139.99 |  | Active | Active | Active | Active | -24 | -16 | -26 | -18 | -24 | -17 | 16 | 15.32 | -23 | 166.4 | -23 | 
